BindingDB's records for doi:10.1021/jm00189a004 (1979)

Target: Indolethylamine N-methyltransferase (Oryctolagus cuniculus, UniProt O97972)
Assay: Inhibition of New Zealand white rabbit lung INMT using N-methyltryptamine as substrate after 60 to 90 mins by liquid scintillation counting in presence of S-methyl-[14C]adenosylmethionine
Procedure, shortened: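 Enzyme from male rabbit lung: homogenate in 0.15 M KCl with 10^-4 M DTT and EDTA, 50 000 g supernatant, 40-60% ammonium sulfate fraction dialysed (some runs further Sephadex G-150 purified). Incubation in potassium phosphate pH 7.9 with N-methyltryptamine and S-[methyl-14C]adenosylmethionine, test compound in water or 5% DMSO, 37 °C. Stopped with borate pH 10; 14C-DMT extracted into isoamyl alcohol.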

Indolethylamine N-methyltransferase, sequence (O97972 whole entry): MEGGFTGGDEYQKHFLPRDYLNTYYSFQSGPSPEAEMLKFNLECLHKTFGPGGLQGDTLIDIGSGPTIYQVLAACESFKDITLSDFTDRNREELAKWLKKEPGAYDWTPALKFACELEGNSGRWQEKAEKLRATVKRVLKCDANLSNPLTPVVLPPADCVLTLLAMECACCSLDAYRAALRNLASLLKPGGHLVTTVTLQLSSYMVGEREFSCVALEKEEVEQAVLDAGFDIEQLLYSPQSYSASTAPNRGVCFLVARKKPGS

`C1CN=C2CCCN2C1` was tested, and the IC50 was 38.7 µM.
